In ChEMBL document CHEMBL3739408, “Antibacterial Prenylated Acylphloroglucinols from Psorothamnus fremontii” (J Nat Prod, 2015):
In brackets after ≈: the same amount, converted by molar mass.

What was measured:
Enterococcus faecalis [1] = test: Antibacterial activity against vancomycin-sensitive Enterococcus faecalis ATCC 29212 by plate reader analysis; type: functional, organism-based
Procedure, shortened: (§1)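 Strains from ATCC; modified CLSI broth microdilution. Samples in DMSO were serially diluted in 20% DMSO–saline and plated in duplicate. Inocula were set by adjusting OD630 to give the final target CFU/mL. Methicillin and vancomycin were positive controls, with highest test concentrations of 50 and 20 μg/mL. IC50 is the 50% growth inhibition relative to controls, from curve fitting.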

Enterococcus faecalis [2] = test: Antibacterial activity against low level vancomycin-resistant Enterococcus faecalis ATCC 51299 by plate reader analysis; type: functional, organism-based; procedure, shortened: as §1
Enterococcus faecium = test: Antibacterial activity against vancomycin-resistant Enterococcus faecium ATCC 700221 by plate reader analysis; type: functional, organism-based; procedure, shortened: as §1
Staphylococcus aureus [3] = test: Antibacterial activity against methicillin-sensitive Staphylococcus aureus ATCC 29213 by plate reader analysis; type: functional, organism-based; procedure, shortened: as §1
Staphylococcus aureus [4] = test: Antibacterial activity against methicillin-resistant Staphylococcus aureus ATCC 33591 by plate reader analysis; type: functional, organism-based; procedure, shortened: as §1
Staphylococcus aureus [5] = test: Antibacterial activity against methicillin-resistant Staphylococcus aureus ATCC 1717 by plate reader analysis; type: functional, organism-based; procedure, shortened: as §1
Staphylococcus aureus [6] = test: Antibacterial activity against methicillin-resistant Staphylococcus aureus ATCC 1708 by plate reader analysis; type: functional, organism-based; procedure, shortened: as §1
Staphylococcus aureus [7] = test: Antibacterial activity against methicillin-resistant Staphylococcus aureus ATCC 1696 by plate reader analysis; type: functional, organism-based; procedure, shortened: as §1
Vero = test: Cytotoxicity against African green monkey Vero cells assessed as cell viability after 48 hrs by neutral red-based assay; conditions: Chlorocebus sabaeus
Procedure, shortened: (§2)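 Mammalian cell lines from ATCC: human hepatic carcinoma HepG2, pig kidney epithelial LLC-PK1, and African green monkey kidney Vero. Highest test concentration was 50 μg/mL, and doxorubicin was the positive control at up to 10 μg/mL. IC50 was taken as the concentration giving 50% growth inhibition of the mammalian cells.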

HepG2 = test: Cytotoxicity against human HepG2 cells assessed as cell viability after 48 hrs by neutral red-based assay; conditions: HepG2, 48 h; procedure, shortened: as §2
LLC-PK1 = test: Cytotoxicity against pig LLC-PK1 cells assessed as cell viability after 48 hrs by neutral red-based assay; conditions: Sus scrofa, LLC-PK1, 48 h; procedure, shortened: as §2

SMILES: CN[C@@H](CC(C)C)C(=O)N[C@H]1C(=O)N[C@@H](CC(N)=O)C(=O)N[C@H]2C(=O)N[C@H]3C(=O)N[C@H](C(=O)N[C@@H](C(=O)O)c4cc(O)cc(O)c4-c4cc3ccc4O)[C@H](O)c3ccc(c(Cl)c3)Oc3cc2cc(c3O[C@H]2O[C@@H](CO)[C@H](O)[C@@H](O)[C@@H]2O[C@@H]2C[C@@](C)(N)[C@@H](O)[C@@H](C)O2)Oc2ccc(cc2Cl)[C@H]1O
- IC50 (Enterococcus faecalis [1]): 1.4 µg/mL (≈ 0.966 µM)
- IC50 (Enterococcus faecalis [2]): 3.3 µg/mL (≈ 2.28 µM)
- IC50 (Enterococcus faecium): > 20 µg/mL

SMILES: CC1=C2OC(C)(C)CC3OC23C(=O)C(C(=O)C(C)C)=C1O (centres undefined)
- IC50 (Staphylococcus aureus [3]): 10 µg/mL (≈ 34.2 µM)
- IC50 (Staphylococcus aureus [4]): 11.1 µg/mL (≈ 38 µM)

SMILES: COc1cccc(OC)c1C(=O)N[C@@H]1C(=O)N2[C@@H]1SC(C)(C)[C@@H]2C(=O)O [METHICILLIN]
- IC50 (Staphylococcus aureus [5]): 26.9 µg/mL (≈ 70.7 µM)
- IC50 (Staphylococcus aureus [6]): 3.2 µg/mL (≈ 8.41 µM)
- IC50 (Staphylococcus aureus [3]): 0.5 µg/mL (≈ 1.31 µM)
- IC50 (Staphylococcus aureus [7]): 3 µg/mL (≈ 7.89 µM)
- IC50 (Staphylococcus aureus [4]): > 50 µg/mL

SMILES: CC(C)=CCC1=C2OC(C)(C)CC3OC23C(=O)C(C(=O)C(C)C)=C1O (centres undefined)
- IC50 (Vero): 21 µg/mL (≈ 60.6 µM)
- IC50 (Enterococcus faecalis [1]): 5.3 µg/mL (≈ 15.3 µM)
- IC50 (Staphylococcus aureus [5]): 1.6 µg/mL (≈ 4.62 µM)
- IC50 (Enterococcus faecalis [2]): 2.8 µg/mL (≈ 8.08 µM)
- IC50 (Staphylococcus aureus [6]): 8.6 µg/mL (≈ 24.8 µM)
- IC50 (Staphylococcus aureus [3]): 2.4 µg/mL (≈ 6.93 µM)
- IC50 (Enterococcus faecium): 1.6 µg/mL (≈ 4.62 µM)
- IC50 (Staphylococcus aureus [7]): 8.8 µg/mL (≈ 25.4 µM)
- IC50 (HepG2): 31 µg/mL (≈ 89.5 µM)
- IC50 (Staphylococcus aureus [4]): 1.4 µg/mL (≈ 4.04 µM)
- IC50 (LLC-PK1): 30 µg/mL (≈ 86.6 µM)

SMILES: COc1cccc2c1C(=O)c1c(O)c3c(c(O)c1C2=O)C[C@@](O)(C(=O)CO)C[C@@H]3O[C@H]1C[C@H](N)[C@H](O)[C@H](C)O1 [DOXORUBICIN]
- IC50 (LLC-PK1): 0.5 µg/mL (≈ 0.92 µM)

SMILES: CCC(C)C(=O)C1=C(O)C(C)=C2OC(C)(C)CC3OC23C1=O (centres undefined)
- IC50 (Staphylococcus aureus [3]): 5.6 µg/mL (≈ 18.3 µM)
- IC50 (Staphylococcus aureus [4]): 6.2 µg/mL (≈ 20.2 µM)
